Screens: PubChem, several laboratories
Most compounds without a hit are left out; they make up all but 1.6% or so of the library.
Neddyl block – blocks human cullin neddylation. P61081+Q13564. TR-FRET cullin neddylation, biochemical. inhibition, % at 25 µM. 360,000 tested, 0.58% active. AID 651699; in the data active = inhibition above about 36%
ASAP1 inh – inhibitors of human ASAP1 ArfGAP activity; Q9ULH1; ASAP1-stimulated ARF1 GTP hydrolysis, GDP FP detection; inhibition, % at 16.5 µM; 360,000 tested, 0.19% active; AID 624377; in the data active = inhibition above about 25%
Target sequence (Q9ULH1 325-724 limits assumed): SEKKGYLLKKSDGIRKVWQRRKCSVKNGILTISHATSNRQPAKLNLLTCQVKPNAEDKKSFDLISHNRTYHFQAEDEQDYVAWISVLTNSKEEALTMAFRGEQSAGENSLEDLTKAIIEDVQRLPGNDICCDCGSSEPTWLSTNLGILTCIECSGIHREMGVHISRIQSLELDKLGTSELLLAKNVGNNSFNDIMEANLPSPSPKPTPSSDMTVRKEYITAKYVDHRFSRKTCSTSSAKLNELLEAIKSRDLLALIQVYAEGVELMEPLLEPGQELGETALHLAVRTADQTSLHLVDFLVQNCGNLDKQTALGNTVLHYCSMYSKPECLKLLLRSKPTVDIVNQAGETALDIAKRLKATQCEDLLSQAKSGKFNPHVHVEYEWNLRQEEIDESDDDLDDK
ARFGAP1 inhibitor – inhibitors of rat ARFGAP1; AID 651572; Q62848; 360,000 tested, 0.26% active; Arfgap1-stimulated ARF1 GTP hydrolysis, GDP FP detection; inhibition, % at 16.5 µM;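 active = inhibition above a per-plate limit, mean inhibition of low control wells plus 3 SD, cut at about 25% in these data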
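Material: rat Arfgap1 catalytic domain, aa 1-136; also added: human ARF1(Δ1-17)-GTP substrate; compound dosing: one concentration, 16.5 µM, DMSO 1.26%; incubation: GTP hydrolysis reaction 2 h at 25 °C; measured by: Tracer-displacement fluorescence polarization with EDTA stop, 620/688 nm; evaluation: % inhibition from polarization; repeats: one replicate per compound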
Cardio protect – modulators protecting cardiomyocytes from myocardial damage; H9c2 cardiomyocytes, H2O2 injury protection, ATPLite, 2 h; protection from H2O2 cell death, % at 20 µM; 360,000 tested, 0.63% active;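 active = compounds giving at least 50% protection of heart cells from peroxide-induced death in the single-dose screen, raw or plate-pattern-corrected value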
Large screens that a line does not name were inactive.

O=C(CN1c2cccc3cccc(c23)S1(=O)=O)NCCc1ccccc1	none
O=C1NC[C@H](c2ccccc2)OC(=O)[C@H](Cc2ccc(F)cc2)CC/C=C/C[C@H]1CC(=O)N(CCO)Cc1ccccc1	Cardio protect 52
COc1ccc(N=Cc2cc(Cc3ccccc3Cl)cc([N+](=O)[O-])c2O)cc1OC	Cardio protect 76.3 (no result: ASAP1 inh, ARFGAP1 inhibitor)
CCOC(=O)Cn1c(=NC(=O)C2COc3ccccc3O2)sc2cc(S(N)(=O)=O)ccc21 (stereo not drawn)	none
COc1ccc(OC)c(/C=C/C(=O)OCC(=O)NCc2ccco2)c1	Neddyl block 41
CC1(C(=O)Nc2ccc3c(c2)OCO3)Cc2c(-c3cccc(C(F)(F)F)c3)ccnc2O1 (stereo not drawn)	none
CC(C)Cc1nc2oc3c(NCC4CCCO4)ncnc3c2c2c1CCC2 (stereo not drawn)	Cardio protect 73.2 (not shown: Neddyl block)
C#CCn1cc(CNC[C@H]2O[C@@H](n3cnc4c(=O)[nH]c(N)nc43)[C@H](O)[C@@H]2O)c2ccccc21	none
COc1ccc(-c2cc(C#N)nc(N3CCNCC3)n2)cc1	ASAP1 inh 53, ARFGAP1 inhibitor 75
CCOc1cc(N2CCOCC2)c(OCC)cc1NC(=O)Cn1[nH]c(=O)c2ccccc2c1=O	Cardio protect 79
O=C(CCc1nc2ccccc2c(=O)[nH]1)N1CCCc2ccccc21	Cardio protect 67
O=C(CCc1nc2ccccc2c(=O)[nH]1)Nc1cc(Cl)ccc1N1CCCC1	none
O=C(c1cccc(Cl)c1)N1CCN(c2ccc3c(c2)C2CC3CCN2C(=O)OCc2ccccc2)CC1 (stereo not drawn)	none
CCN(CC)Cc1cc(Oc2ccc(O)c(CN(CC)CC)c2)ccc1O	none (no result: ASAP1 inh, ARFGAP1 inhibitor)
O=C(NNC1=C(C(=O)C(F)(F)F)CCC1)c1ccccc1O	none
COc1cccc(NCc2cc3c(C(C)(C)C)nn(-c4ccccc4)c3[nH]c2=O)c1	none
N#C/C(=C\c1ccc(O)c(O)c1)C(=O)c1ccc(O)c(O)c1	Cardio protect 64
O=C(c1ccccc1)N1CCN(c2ccc(N3CCOCC3)nn2)CC1	Neddyl block 63
COCCn1c(C)cc(/C=N/NC(=O)c2cc3ccccc3cc2O)c1C	Neddyl block 50.5 (not shown: ASAP1 inh, ARFGAP1 inhibitor)
COc1ccc2oc(C(=O)OCC(=O)N(C)C3CCCCC3)c(C)c2c1	Neddyl block 59.2
CCCCCC(=O)N1C[C@@H](O)[C@H](n2cc(COC(=O)c3ccccc3)nn2)C[C@@H]1c1ccc(OC)cc1	none
COC(=O)CCN1CCSCCS1(=O)=O	none (no result: Neddyl block, Cardio protect)
CC(C)CNC(=S)N(CCN(C)C)Cc1cc2cc3c(cc2[nH]c1=O)OCO3	none
Cn1cc2ccc([N+](=O)[O-])cc2n1	none
COc1cccc(NC(=O)c2cc(-c3ccco3)nc3ccccc23)c1	Neddyl block 38.2
CCN1CCCC1CNC(=O)c1ccc2c(c1)NC(=O)/C(=C\c1ccccc1Cl)S2 (stereo not drawn)	none
Cc1ccc(Oc2cccc3c2S(=O)(=O)N([C@H](C)c2ccccc2)C[C@@H](COCc2ccccc2)O3)cc1	none (no result: Neddyl block, Cardio protect)
Cc1cc(=O)[nH]c(N=N/C(=N/Nc2ccccc2C)c2ccccc2)n1	Cardio protect 60.0
Nc1cccc2cc(S(=O)(=O)O)ccc12	Neddyl block 46.3
CCCc1nc2ccccc2c(C(=O)OCC(=O)Nc2cccc(S(=O)(=O)N3CCOCC3)c2)c1CC	ARFGAP1 inhibitor 28
Nc1c(C(=O)N/N=C/c2ccc(Cl)cc2)cnn1-c1ccccc1	none
O=C(c1cccc(Cl)c1)N1CCN(c2ccc(N3CCOCC3)nn2)CC1	Neddyl block 57
COC(=O)N1C[C@H](Oc2cccc3ccccc23)[C@H]2C[C@@H]1c1ccccc1O2	none (no result: Neddyl block, Cardio protect)
O=C(Oc1ccc(Cl)c2cccnc12)c1cccc([N+](=O)[O-])c1	Cardio protect 64.2
COCCCN(Cc1cc(OC)c(OC)c(OC)c1)C(=S)Nc1cccc(Cl)c1	none
CC(C)(C)C(=O)Nc1cccc(-c2nnc(-c3cccc(NC(=O)C(C)(C)C)c3)o2)c1	Cardio protect 64
C=CCc1ccccc1OCC(=O)N/N=C/c1ccc(OC(C)=O)cc1OC(C)=O	Cardio protect 72.6
COc1ccc(Nc2nc(NCc3ccco3)nc(N/N=C/c3ccc(O)cc3)n2)cc1	Cardio protect 51.3
COc1ccc(C2CC(=O)C(c3ccc(C(C)=O)cc3)=CN2Cc2ccccc2)cc1 (stereo not drawn)	none (no result: Neddyl block, Cardio protect)
COc1ccc(C(=O)NCCNc2nc3c(C)cccc3cc2C#N)cc1OC	Neddyl block 39.2
